From ChEMBL document CHEMBL5625173, “Antimycobacterial pyridine carboxamides: From design to in vivo activity” (Eur J Med Chem, 2023)
pIC50: −log10 of the molar value. Values after ≈ are worked out from the molar mass of the structure shown. Active and inactive are the calls of the source. No cut-off for these calls is given here.

What was measured:
[1] = tested on: Mycobacterium tuberculosis; experiment: Antimycobacterial activity against Mycobacterium tuberculosis H37Rv by alamar blue staining based microplate analysis; type: functional
Outline: (§1)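 Microplate Alamar Blue assay. MIC values read at pH 6.6 (neutral). One acidic-pH test at pH 5.6 is footnoted separately.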

[2] = tested on: Mycobacterium tuberculosis; experiment: Antimycobacterial activity against Mycobacterium tuberculosis H37Ra by alamar blue staining based microplate analysis; type: functional; outline: as §1
[3] = tested on: Mycobacterium kansasii; experiment: Antimycobacterial activity against Mycobacterium kansasii by alamar blue staining based microplate analysis; type: functional
Outline: (§2)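 Microplate Alamar Blue assay, one of six mycobacterial strains tested (Mtb H37Rv, Mtb H37Ra, M. kansasii, M. avium, M. smegmatis, M. aurum); value reported as MIC.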

[4] = tested on: Mycobacterium avium; experiment: Antimycobacterial activity against Mycobacterium avium by alamar blue staining based microplate analysis; type: functional; outline: as §1
[5] = tested on: Mycolicibacterium smegmatis; experiment: Antimycobacterial activity against Mycobacterium smegmatis by alamar blue staining based microplate analysis; type: functional; outline: as §2
[6] = tested on: Mycolicibacterium aurum; experiment: Antimycobacterial activity against Mycobacterium aurum by alamar blue staining based microplate analysis; type: functional; outline: as §2
[7] = Cytotoxicity against human HepG2 cells assessed as inhibition of cell viability; type: toxicity, cell-based
[8] = Selectivity index, ratio of IC50 for cytotoxicity against human HepG2 cells to MIC for antimycobacterial activity against Mycobacterium tuberculosis H37Rv; type: toxicity, cell-based; settings: read-out: Selectivity Index
[9] = tested on: Mycobacterium tuberculosis; experiment: Antimycobacterial activity against Mycobacterium tuberculosis H37Rv infected in mouse assessed as reduction in colony formation in lungs at 50 mg/kg administered for 28 days; type: functional, organism-based; settings: time 28.0 day
Outline: (§3)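 Mice infected intranasally with Mtb H37Rv; infection allowed to develop four weeks. Then dosed for 28 days with sodium salt forms as water solution by gastric tube. Lung and spleen CFU determined and compared with untreated control group.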

[10] = tested on: Mycobacterium tuberculosis; experiment: Antimycobacterial activity against Mycobacterium tuberculosis H37Rv infected in mouse assessed as reduction in colony formation in spleen at 50 mg/kg administered for 28 days; type: functional, organism-based; settings: time 28.0 day; outline: as §3
[11] = tested on: Mycobacterium tuberculosis; experiment: Antimycobacterial activity against Mycobacterium tuberculosis IZAK by alamar blue staining based microplate analysis; type: functional
[12] = tested on: Mycobacterium tuberculosis; experiment: Antimycobacterial activity against Mycobacterium tuberculosis MAT1 by alamar blue staining based microplate analysis; type: functional
[13] = Metabolic stability in human liver microsomes assessed as half life at 3 uM incubated for 45 mins by HPLC-MS analysis; type: ADME, Microsome
Outline: (§4)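 Ammonium salt or lactone, 3 μM, incubated with human liver microsomes at physiological pH; reactions stopped at 0, 5, 15, 30 and 45 min and analysed by HPLC-MS; k, t1/2 and intrinsic clearance calculated from the HPLC-MS records.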

[14] = Metabolic stability in human liver microsomes assessed as intrinsic clearance at 3 uM incubated for 45 mins by HPLC analysis; type: ADME, Microsome; settings: read-out: CLH; outline: as §4
[15] = Drug metabolism in human liver microsomes assessed as M1 metabolite formation at 90 uM incubated for 3 hrs; type: ADME, Microsome
Outline: (§5)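 Phase I metabolite identification: ammonium salt of the compound (for solubility) or its lactone, 90 μM, incubated with human liver microsomes for 3 h; metabolites detected by HPLC-MS, positive ion mode, by m/z.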

[16] = Drug metabolism in human liver microsomes assessed as M2 metabolite formation at 90 uM incubated for 3 hrs; type: ADME, Microsome; outline: as §5

SMILES | MIC [1] [µg/mL] | MIC [2] [µg/mL] | MIC [3] [µg/mL] | MIC [4] [µg/mL] | MIC [5] [µg/mL] | MIC [6] [µg/mL] | pIC50 [7] | selectivity ratio [8] | Activity [9] | Activity [10] | MIC [11] [µg/mL] | MIC [12] [µg/mL] | half-life at 3 µM [13] [h] | microsomal CLint at 3 µM [14] [µL/min/mg] | Drug metabolism [15] | Drug metabolism [16]
O=C(Nc1cnccn1)c1ccc(Cl)nc1 | > 100 | ≥ 250 | > 100 | > 100 | ≥ 250 | ≥ 250 | < 3.00 |  |  |  |  |  |  |  |  | 
O=C(Nc1cnccn1)c1ccc2ccccc2n1 | > 100 | ≥ 125 | > 100 | > 100 | ≥ 125 | ≥ 125 | < 4.00 |  |  |  |  |  |  |  |  | 
Cc1cc(C(=O)Nc2cncc(Cl)n2)ccn1 | > 100 | ≥ 500 | > 100 | > 100 | ≥ 500 | 250 (≈ 1010 µM) | < 3.00 |  |  |  |  |  |  |  |  | 
O=C(Nc1cncc(Cl)n1)c1ccc(Cl)nc1 | 100 (≈ 372 µM) | ≥ 500 | > 100 | > 100 | ≥ 500 | ≥ 500 | < 3.30 |  |  |  |  |  |  |  |  | 
O=C(Nc1cncc(Cl)n1)c1ccc2ccccc2n1 | > 25 | ≥ 125 | > 25 | > 25 | ≥ 125 | ≥ 125 | < 4.60 |  |  |  |  |  |  |  |  | 
O=C(Nc1ccc(C(=O)O)c(O)c1)c1ccncc1 | 3.13 (≈ 12.1 µM) | ≥ 125 | 50 (≈ 194 µM) | 100 (≈ 387 µM) | ≥ 125 | ≥ 125 | < 3.00 | 82.5 |  |  |  |  |  |  |  | 
Cc1cc(C(=O)Nc2ccc(C(=O)O)c(O)c2)ccn1 | 12.5 (≈ 45.9 µM) | ≥ 125 | > 100 | > 100 | ≥ 125 | ≥ 125 | < 3.00 | 21.8 |  |  |  |  |  |  |  | 
Cc1cc(C(=O)Nc2cnccn2)cc(Cl)n1 | > 100 | ≥ 500 | > 100 | > 100 | ≥ 500 | ≥ 500 | < 3.60 |  |  |  |  |  |  |  |  | 
O=C(O)c1ccc(NC(=O)c2cccc(Cl)n2)cc1 | > 100 | 62.5 (≈ 226 µM) | > 100 | > 100 | ≥ 500 | 250 (≈ 904 µM) | < 3.60 |  |  |  |  |  |  |  |  | 
O=C(Nc1ccc(C(=O)O)c(O)c1)c1ccc(Cl)nc1 | 1.56 (≈ 5.33 µM) | 125 (≈ 427 µM) | 12.5 (≈ 42.7 µM) | 100 (≈ 342 µM) | ≥ 250 | ≥ 250 | < 3.00 | 188 | inactive | Active |  |  |  |  |  | 
Cc1cc(C(=O)Nc2cnccn2)ccn1 | > 100 | ≥ 250 | > 100 | > 100 | ≥ 250 | ≥ 250 | < 3.00 |  |  |  |  |  |  |  |  | 
O=C(O)c1ccc(NC(=O)c2ccccn2)cc1 | > 100 | 125 (≈ 516 µM) | > 100 | > 100 | ≥ 500 | 250 (≈ 1030 µM) | < 3.60 |  |  |  |  |  |  |  |  | 
Cc1cc(C(=O)Nc2ccc(C(=O)O)c(O)c2)cc(O)n1 | 6.25 (≈ 21.7 µM) | ≥ 500 | > 100 | > 100 | ≥ 500 | ≥ 500 | < 3.00 | 46.1 |  |  |  |  |  |  |  | 
Cc1cc(C(=O)Nc2ccc(C(=O)O)c(O)c2)cc(Cl)n1 | 50 (≈ 163 µM) | 250 (≈ 815 µM) | > 100 | > 100 | ≥ 500 | ≥ 500 | < 3.00 |  |  |  |  |  |  |  |  | 
O=C(Nc1cnccn1)c1ccc(C(F)(F)F)cn1 | 50 (≈ 186 µM) | ≥ 500 | 6.25 (≈ 23.3 µM) | > 100 | ≥ 500 | ≥ 500 | < 3.84 |  |  |  |  |  |  |  |  | 
Nc1cnccn1 | > 100 | ≥ 500 | > 100 | > 100 | ≥ 500 | ≥ 500 | < 3.00 |  |  |  |  |  |  |  |  | 
Nc1ccc(C(=O)O)cc1 [AMINOBENZOIC ACID] | > 100 | 250 (≈ 1820 µM) | > 100 | > 100 | ≥ 500 | 250 (≈ 1820 µM) | < 3.00 |  |  |  |  |  |  |  |  | 

SMILES | MIC [1] [µg/mL] | MIC [2] [µg/mL] | MIC [3] [µg/mL] | MIC [4] [µg/mL] | MIC [5] [µg/mL] | MIC [6] [µg/mL] | pIC50 [7] | selectivity ratio [8] | Activity [9] | Activity [10] | MIC [11] [µg/mL] | MIC [12] [µg/mL] | half-life at 3 µM [13] [h] | microsomal CLint at 3 µM [14] [µL/min/mg] | Drug metabolism [15] | Drug metabolism [16]
O=C(Nc1cnccn1)c1ccccn1 | > 100 | 250 (≈ 1250 µM) | > 100 | > 100 | ≥ 500 | ≥ 500 | < 3.00 |  |  |  |  |  |  |  |  | 
COc1ccnc(C(=O)Nc2cnccn2)c1 | > 100 | ≥ 250 | 50 (≈ 217 µM) | > 100 | ≥ 250 | ≥ 250 | < 3.60 |  |  |  |  |  |  |  |  | 
CO[C@H]1/C=C/O[C@@]2(C)Oc3c(C)c(O)c4c(O)c(c(/C=N/N5CCN(C)CC5)c(O)c4c3C2=O)NC(=O)/C(C)=C\C=C\[C@H](C)[C@H](O)[C@@H](C)[C@@H](O)[C@@H](C)[C@H](OC(C)=O)[C@@H]1C [RIFAMPIN] |  | 0.003 (≈ 0.00365 µM) |  |  | 12.5 (≈ 15.2 µM) | 0.198 (≈ 0.241 µM) | < 3.30 |  |  |  |  |  |  |  |  | 
O=C(O)c1ccc(NC(=O)c2ccc3ccccc3n2)cc1 | 25 (≈ 85.5 µM) | 31.2 (≈ 107 µM) | 25 (≈ 85.5 µM) | 25 (≈ 85.5 µM) | ≥ 500 | 62.5 (≈ 214 µM) | < 4.30 | > 0.6 |  |  |  |  |  |  |  | 
O=C(O)c1ccc(NC(=O)c2ccc(Cl)nc2)cc1 | > 100 | 62.5 (≈ 226 µM) | > 100 | > 100 | ≥ 500 | 250 (≈ 904 µM) | < 3.60 |  |  |  |  |  |  |  |  | 
NC(=O)c1cnccn1 [PYRAZINAMIDE] | > 100 | ≥ 500 | > 100 | > 100 | ≥ 500 | ≥ 500 | < 3.00 |  |  |  |  |  |  |  |  | 
COc1ccnc(C(=O)Nc2cncc(Cl)n2)c1 | > 100 | ≥ 500 | > 100 | > 100 | ≥ 500 | 250 (≈ 945 µM) | < 3.30 |  |  |  |  |  |  |  |  | 
Nc1cncc(Cl)n1 | > 100 | ≥ 500 | > 100 | > 100 | ≥ 500 | ≥ 500 | < 3.00 |  |  |  |  |  |  |  |  | 
O=C(Nc1ccc(C(=O)O)c(O)c1)c1ccc2ccccc2n1 | 1.56 (≈ 5.06 µM) | 31.2 (≈ 101 µM) | 100 (≈ 324 µM) | 100 (≈ 324 µM) | 31.2 (≈ 101 µM) | 15.6 (≈ 50.7 µM) | < 3.00 | 198 |  |  | 6.25 (≈ 20.3 µM) | 12.5 (≈ 40.5 µM) | 10.5 | 2.2 | Metabolite_Detected | Metabolite_Detected
O=C(O)c1ccc(NC(=O)c2cccc(C(F)(F)F)n2)cc1 | 50 (≈ 161 µM) | 62.5 (≈ 201 µM) | 50 (≈ 161 µM) | > 100 | ≥ 500 | 62.5 (≈ 201 µM) | < 3.61 |  |  |  |  |  |  |  |  | 
O=C(Nc1ccc(C(=O)O)c(O)c1)c1cccc(C(F)(F)F)n1 | 3.13 (≈ 9.59 µM) | 31.2 (≈ 95.8 µM) | 12.5 (≈ 38.3 µM) | 12.5 (≈ 38.3 µM) | 250 (≈ 766 µM) | 62.5 (≈ 192 µM) | < 3.79 | 34.1 |  |  |  |  |  |  |  | 
NNC(=O)c1ccncc1 [ISONIAZID] | 0.2 (≈ 1.46 µM) | 0.25 (≈ 1.82 µM) | 12.5 (≈ 91.1 µM) | 12.5 (≈ 91.1 µM) | 15.6 (≈ 114 µM) | 3.91 (≈ 28.5 µM) | < 3.00 |  |  |  |  |  |  |  |  | 
O=C(Nc1cnccn1)c1ccncc1 | > 100 | ≥ 500 | > 100 | > 100 | ≥ 500 | ≥ 500 | < 3.00 |  |  |  |  |  |  |  |  | 
COc1ccnc(C(=O)Nc2ccc(C(=O)O)c(O)c2)c1 | 1.56 (≈ 5.41 µM) | 31.2 (≈ 108 µM) | > 100 | > 100 | 125 (≈ 434 µM) | 62.5 (≈ 217 µM) | < 3.00 | 185 |  |  |  |  |  |  |  | 
O=C(Nc1cnccn1)c1cccc(Cl)n1 | > 100 | ≥ 500 | 50 (≈ 213 µM) | > 100 | ≥ 500 | ≥ 500 | < 3.60 |  |  |  |  |  |  |  |  | 
O=C(Nc1ccc(C(=O)O)c(O)c1)c1ccccn1 | 1.56 (≈ 6.04 µM) | 250 (≈ 968 µM) | 50 (≈ 194 µM) | > 100 | 15.6 (≈ 60.5 µM) | 62.5 (≈ 242 µM) | < 3.00 | 166 |  |  |  |  |  |  |  | 
O=C(Nc1ccc(C(=O)O)c(O)c1)c1cccc(Cl)n1 | 3.13 (≈ 10.7 µM) | 125 (≈ 427 µM) | > 100 | 100 (≈ 342 µM) | 125 (≈ 427 µM) | 125 (≈ 427 µM) | < 3.00 | 93.5 |  |  |  |  |  |  |  | 
